Columns and labels:
[1] = test system: Oocyte; experiment: Allosteric modulation of gamma-aminobutyric acid receptor A alpha1beta2gamma2S expressed in Xenopus oocytes assessed as potentiation of GABA-mediated chloride current at 100 uM by voltage clamp analysis relative to control; format: cell-based
Procedure, shortened: (§1)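 Oocytes were injected with α1β2γ2S, α1β3γ2S, α2β2γ2S, α3β2γ2S or α5β2γ2S cRNAs at a 1:1:10 ratio. Two-electrode voltage clamp was run 1–5 days post-injection in HEPES-buffered saline at pH 7.4. Compounds in GABA EC5–10 (3–10 μM) were given by automated fast perfusion: screening at 10 and 100 μM (n = 2), otherwise concentration series. Potentiation = I(GABA+Comp)/IGABA − 1, with nonlinear regression fits.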

[2] = test system: Oocyte; experiment: Allosteric modulation of gamma-aminobutyric acid receptor A alpha1beta2gamma2S expressed in Xenopus oocytes assessed as potentiation of GABA-mediated chloride current at 10 uM by voltage clamp analysis relative to control; format: cell-based; procedure, shortened: as §1

Row | Imax [1] | Imax [2] | Compound
1 | -13.1% | -13.4% | C=C1CC[C@@H]2[C@](C)(CCC[C@]2(C)C(=O)OC)[C@H]1CCC1=CCOC1=O
2 | 3% | 3.8% | C=C[C@]1(C)C=C2CC[C@H]3[C@](C)(C=O)[C@@H](O)CC[C@]3(C)[C@H]2CC1
3 | 7.7% | 13.8% | C=C[C@]1(C)C=C2CC[C@H]3[C@](C)(CO)[C@@H](O)CC[C@]3(C)[C@H]2CC1
4 | -15.1% | -10.6% | CC(C)c1c(O)ccc2c1CC[C@H]1C(C)(C)CCC[C@]21C
